Calb FLC: affects C. albicans growth with fluconazole | C. albicans CaCi-2 (fluconazole-resistant clinical isolate) + fluconazole, Alamar Blue growth, 48 h | growth inhibition, % (concentration not given with the values) | hit rate 0.57% among 300,000;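 active means growth inhibition above about 58% in most replicates, limit read from the data, passing the limit was not always enough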;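 further: all wells also contain fluconazole at 8 µg/ml as a sub-toxic cotreatment; 0% = median of DMSO wells and 100% = median of geldanamycin control wells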
H9c2 TAG inh: reduces triacylglycerol accumulation in H9c2 cells; Nile Red lipid (TAG) fluorescence; cells loaded with 200 µM oleic acid; inhibition, % at 12.5 µM; hit rate 0.66% among 230,000;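 active means pattern-corrected inhibition of lipid staining of at least 50% with the nuclear-stain viability signal not falling by more than 50%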;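 further: 0% = DMSO wells and 100% = triacsin C control wells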
MC4R antagonist: human MC4R antagonism in cAMP assay; MC4R-expressing cells, MTII-stimulated cAMP, LANCE TR-FRET; inhibition, % at 6.5 µM; hit rate 0.48% among 360,000; AID 540295;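 active means inhibition above its plate's cutoff, the mean of tested wells on that plate plus 3 SD, cut at about 29% in these data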;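 further: 0% = Melanotan II alone and 100% = Melanotan II plus saturating MCL0020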
Target sequence (P32245 whole entry, looked up): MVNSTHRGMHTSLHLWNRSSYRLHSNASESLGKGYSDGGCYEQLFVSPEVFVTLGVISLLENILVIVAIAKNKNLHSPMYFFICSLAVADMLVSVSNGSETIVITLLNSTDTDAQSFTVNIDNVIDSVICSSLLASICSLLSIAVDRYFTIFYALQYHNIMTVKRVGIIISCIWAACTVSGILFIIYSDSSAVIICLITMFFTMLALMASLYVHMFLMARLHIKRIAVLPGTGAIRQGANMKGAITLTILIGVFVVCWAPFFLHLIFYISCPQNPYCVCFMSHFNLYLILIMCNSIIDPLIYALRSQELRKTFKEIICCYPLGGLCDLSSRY
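Material: human MC4R-expressing U2OS cells. Probe or stimulus: Melanotan II challenge. Dosing: 6.5 µM single dose. Times: 30-min compound, 1-h challenge, 1-h detection, room temperature. Technique: TR-FRET with Eu-cAMP and labeled anti-cAMP, 671 nm. Replication: singlicate.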
GalR3 antag: blocks the human galanin receptor 3; O60755; inhibition, % at 3 µM; AID 651719; hit rate 0.44% among 360,000; HEK293 GalR3-CNG cAMP membrane potential fluorescence; galR3 body fused to GalR1 C-terminus;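 active means inhibition above the screen-wide average plus 3 SD, cut at about 13% in these data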;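 further: forskolin and galanin both at EC90 stimulate the cells; cAMP rise reported by CNG channel membrane potential dye signal; 0% = forskolin plus galanin with DMSO and 100% = forskolin alone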
MC4R ag barr: human MC4R agonism via beta-arrestin; P32245; U2OS MC4R beta-arrestin complementation, luminescence; percent of melanotan II response, DMSO zero; activation, % at 8.9 µM; hit rate 0.98% among 360,000;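 active means activation above a per-plate cutoff, the mean activation of sample wells on that plate plus 3 SD, cut at about 8% in these data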
Efflux pump inh: inhibitors of Candida antifungal efflux pumps expressed in yeast; S. cerevisiae Candida pump triplex, Nile Red efflux; inhibition, % at 10 µM; hit rate 0.44% among 330,000; AID 485275;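 active means plate passing quality check with inhibition over a set limit, or well fluorescence over plate mean plus 4 SD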;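 further: Nile Red retained in pooled yeast measured as flow cytometry median fluorescence; 0% = buffer negative control and 100% = Enniatin B positive control; higher means more Nile Red kept so more efflux inhibition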
Yeast cmpd fluor: flagged as fluorescent in efflux inhibitor counter-screen; shares compounds with Efflux pump inh; S. cerevisiae AD/pABC3, compound fluorescence, flow cytometry; fluorescence ratio to DMSO, % at 10 µM; hit rate 4% among 1,700; AID 588517;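 active means fluorescence ratio to DMSO above its plate's cutoff, the plate mean ratio plus 5 SD, cut at about 210% in these data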;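 further: unstained yeast with no Nile Red so the signal is compound autofluorescence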
CaMdr1 efflux inh: Candida Mdr1 efflux pump inhibition; shares compounds with Efflux pump inh; S. cerevisiae AD/CaMDR1, Nile Red efflux, flow cytometry; inhibition, % at 10 µM; hit rate 1% among 1,700; AID 588518; in the data active means inhibition above about 26%;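 further: 0% = DMSO vehicle and 100% = reference inhibitor; higher means more Nile Red retained so more efflux inhibition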
Cdr2 pump inh: inhibitors of Candida albicans Cdr2 efflux pump. shares compounds with Efflux pump inh. S. cerevisiae AD/CaCDR2, Nile Red retention, flow cytometry. Nile Red retention ratio vs DMSO, % at 10 µM. hit rate 4% among 1,700. AID 588520; in the data active means Nile Red retention ratio vs DMSO above about 190%;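 further: higher ratio means more blocking of Cdr2 efflux of the dye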
CaCdr1 efflux inh: blocks the Candida albicans Cdr1 efflux pump in yeast; shares compounds with Efflux pump inh; S. cerevisiae AD/CaCDR1, Nile Red efflux, flow cytometry; inhibition, % at 10 µM; hit rate 1% among 1,700;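 active means inhibition above the screen-wide mean plus twice its standard deviation, cut at about 32% in these data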
U2OS cAMP counter: U2OS forskolin cAMP inhibition counter-screen. shares compounds with MC4R antagonist. parental U2OS, LANCE TR-FRET. inhibition, % at 6.5 µM. hit rate 26% among 1,600. AID 602193;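 active means mean inhibition over triplicates above the low-control well mean plus 3 SD, set per campaign, cut at about 13% in these data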;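 further: signal is single emission at 671 nm which falls as cellular cAMP rises; 0% = forskolin-stimulated wells and 100% = buffer without forskolin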
MC4R antag conf: human MC4R cAMP antagonism confirmation. MC4R-expressing cells, MTII-stimulated cAMP, TR-FRET. inhibition, % at 6.5 µM. hit rate 27% among 1,600. shares compounds with MC4R antagonist. AID 602195; in the data active means inhibition above about 29%;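 further: 0% = agonist stimulated wells alone and 100% = agonist stimulated wells plus saturating reference antagonist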
H9c2 TAG conf: triacylglycerol accumulation inhibition, confirmation. inhibition, % at 12.5 µM. shares compounds with H9c2 TAG inh. H9c2 lipid accumulation, Nile Red fluorescence; cells loaded with 200 µM oleic acid. hit rate 71% among 990;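 active means mean inhibition across replicates of 40% or more; inactive means mean inhibition below 40%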;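 further: plate controls were DMSO only wells for no effect and Triacsin C treated wells for full effect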
GalR3 conf: GalR3 (human) antagonism, confirmation; HEK293 GalR3 CNG cAMP biosensor, membrane potential fluorescence; galR3 fused to GalR1 carboxy tail; challenged with forskolin and galanin at EC90; hit rate 59% among 1,600; AID 652245; inhibition, % at 3 µM; shares compounds with GalR3 antag;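 active means inhibition above the primary screen's cutoff, the mean inhibition of all screened compounds plus 3 SD, cut at about 13% in these data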;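 further: 0% = forskolin plus galanin and 100% = forskolin alone with DMSO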
HEK-CNG parental: counter-screen for GalR3 antagonists: nonspecific agonists in parental HEK-CNG cells. shares compounds with GalR3 antag. HEK293-CNG parental cells, cAMP membrane potential fluorescence; normalised: DMSO wells 0%, forskolin wells 100%. activation, % at 3 µM. hit rate 10% among 1,600; in the data active means activation above about 1.3%
* hit, by the source's call; / = no result shown; + = active, no number. A selection: hits, their analogues and other compounds. The true share with any hit is near 2.9%.

SMILES	Calb FLC	H9c2 TAG inh	MC4R antagonist	GalR3 antag	MC4R ag barr	Efflux pump inh	Yeast cmpd fluor	CaMdr1 efflux inh	Cdr2 pump inh	CaCdr1 efflux inh	H9c2 TAG conf	others
COc1ccc(C(C(=O)NC(C)(C)C)N(CC2CCCO2)C(=O)CCC(=O)Nc2cc(C)on2)cc1 (configuration not stated)	15	50*	1	-3	-2	0.8*	100	0	98	0	32
CCN1/C(=C/c2ccc3cccc(C)c3[n+]2CC)Sc2ccccc21	106*	/	-13	49*	-3	2.4*	+	5	138	1	/	GalR3 conf=45*;HEK-CNG parental=10*
CC1CCN(C(=O)c2[nH]cnc2C(=O)NCc2ccccc2)CC1	/	7	10	/	-1	0	/	/	/	/	/	GalR3 conf=11;HEK-CNG parental=0
C[C@@]12C(=O)Nc3cc(Cl)ccc3C(=O)N1[C@H]1c3cc(Cl)ccc3OC[C@@H]1[C@@H]2c1ccccc1	/	25	1	-5	1	0	97	0	102	0	/
COc1cccc(C2c3c(C)nn(-c4ccc([N+](=O)[O-])cc4)c3N=C3C(=O)Nc4ccccc4N32)c1 (configuration not stated)	45	76*	-7	-2	-2	0.4*	103	0	98	0	81*
CC(=O)N1CCC2(CC1)C(C#N)=C(N)Oc1n[nH]c(C(F)(F)F)c12	4	-7	-10	/	1	0	/	/	/	/	/	GalR3 conf=6;HEK-CNG parental=0
O=C(Nc1ccc2c(c1)OCCO2)NC1CCCCC1	-1	2	-3	/	-1	0	/	/	/	/	/	GalR3 conf=0;HEK-CNG parental=1
COc1cccc(-c2cnc3c(NC(C)=O)cc(-c4cccc(C(=O)NCCN(C)C)c4)cn23)c1	/	12	-5	-2	1	/	/	/	/	/	/
CN(C(=O)COC(=O)c1ccccc1SCC(=O)N1CCCC1)C1(C#N)CCCCC1	/	8	3	0	-1	0	/	/	/	/	/
COc1ccc(Cl)cc1C(=O)O/N=C(\N)c1ccc(Cl)cc1	18	/	-5	-3	3	6.5*	113	0	110	0	/
NC1=NC[C@H](Cc2ccc(O)cc2)N1CCc1cccc(F)c1	-17	7	2	/	-1	0	90	0	85	0	/	GalR3 conf=7;HEK-CNG parental=0
O=C(Nc1cccc(-c2nc3cccnc3s2)c1)c1ccco1	49	/	-2	-5	0	0	/	/	/	/	/

Screening data (PubChem BioAssay)
